Experimental data published in ChEMBL document CHEMBL1287652, “QSAR modeling, synthesis and bioassay of diverse leukemia RPMI-8226 cell line active agents” (2010).

Key:
Format in all cases: functional
UACC-257 = experiment: Antitumor activity against human UACC257 cells after 48 hrs by sulforhodamine B assay; conditions: UACC-257, 48 h
Method in brief: (§1)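 Cells grown in RPMI-1640 with 5% FBS and 2 mM glutamine, plated and preincubated 24 h; time-zero plates TCA-fixed. Five-level serial dilutions added, 48 h at 37 °C. TCA fixation, SRB staining, absorbance 515 nm. GI50 derived from [(Ti−Tz)/(C−Tz)]×100 = 50; TGI is concentration giving 100% growth inhibition.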

CAKI-1 = experiment: Antitumor activity against human Caki1 cells after 48 hrs by sulforhodamine B assay; conditions: CAKI-1, 48 h
Method in brief: (§2)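 Cells were grown in RPMI-1640 with 5% FBS and 2 mM L-glutamine, plated at 5000–40,000 cells/well, and preincubated for 24 h. A time-zero plate was TCA-fixed. Compounds were added from DMSO stock at five concentrations for 48 h at 37 °C. Cells were fixed with TCA (adherent 10%, suspension 16%) and stained with SRB, and A515 was read. GI50 and TGI were calculated from Tz, control and test absorbances.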

HL-60(TB) = experiment: Antitumor activity against human HL-60(TB) cells after 48 hrs by sulforhodamine B assay; conditions: HL-60, 48 h
Method in brief: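 NCI panel screen. Cells were grown in RPMI-1640 with 5% FBS and 2 mM L-glutamine, seeded at 5000–40,000 cells/well depending on doubling time, and preincubated 24 h at 37 °C in 5% CO2. Compound was diluted from a DMSO concentrate to five levels and given for 48 h. Settled cells were fixed with TCA (final 16%), stained with 0.4% SRB, and read at 515 nm. GI50 was taken from [(Ti−Tz)/(C−Tz)]×100 = 50.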

[1] = Antitumor activity against human […] cells after 48 hrs by sulforhodamine B assay; conditions: RPMI-8226, 48 h
Method in brief: (§3)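 Cells were cultured in RPMI-1640 (5% FBS, 2 mM L-glutamine), pre-incubated for 24 h with time-zero plates TCA-fixed, then exposed for 48 h to five serial dilutions. The SRB read-out at 515 nm used time-zero, control and test absorbances. GI50 solves [(Ti−Tz)/(C−Tz)]×100 = 50 (net protein increase). TGI is the concentration giving 100% growth inhibition.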

HOP-62 = experiment: Antitumor activity against human HOP62 cells after 48 hrs by sulforhodamine B assay; conditions: HOP-62, 48 h; method in brief: as §2
HOP-92 = experiment: Antitumor activity against human HOP92 cells after 48 hrs by sulforhodamine B assay; conditions: HOP-92, 48 h; method in brief: as §2
NCI-H226 = experiment: Antitumor activity against human NCI-H226 cells after 48 hrs by sulforhodamine B assay; conditions: NCI-H226, 48 h; method in brief: as §3
NCI-H460 = experiment: Antitumor activity against human NCI-H460 cells after 48 hrs by sulforhodamine B assay; conditions: NCI-H460, 48 h; method in brief: as §3
NCI-H522 = experiment: Antitumor activity against human NCI-H522 cells after 48 hrs by sulforhodamine B assay; conditions: NCI-H522, 48 h; method in brief: as §3
HCT-15 = experiment: Antitumor activity against human HCT15 cells after 48 hrs by sulforhodamine B assay; conditions: HCT-15, 48 h; method in brief: as §2
SF-295 = experiment: Antitumor activity against human SF295 cells after 48 hrs by sulforhodamine B assay; conditions: SF-295, 48 h; method in brief: as §3
SF-539 = experiment: Antitumor activity against human SF539 cells after 48 hrs by sulforhodamine B assay; conditions: SF-539, 48 h; method in brief: as §3
SNB-75 = experiment: Antitumor activity against human SNB75 cells after 48 hrs by sulforhodamine B assay; conditions: SNB-75, 48 h; method in brief: as §3
LOX IMVI = experiment: Antitumor activity against human LOXIMVI cells after 48 hrs by sulforhodamine B assay; method in brief: as §2
Malme-3M = experiment: Antitumor activity against human MALME-3M cells after 48 hrs by sulforhodamine B assay; method in brief: as §2
SK-MEL-28 = experiment: Antitumor activity against human SK-MEL-28 cells after 48 hrs by sulforhodamine B assay; conditions: SK-MEL-28, 48 h; method in brief: as §3
UACC-62 = experiment: Antitumor activity against human UACC62 cells after 48 hrs by sulforhodamine B assay; conditions: UACC-62, 48 h; method in brief: as §1
OVCAR-5 = experiment: Antitumor activity against human OVCAR5 cells after 48 hrs by sulforhodamine B assay; conditions: OVCAR-5, 48 h; method in brief: as §3
ACHN = experiment: Antitumor activity against human ACHN cells after 48 hrs by sulforhodamine B assay; method in brief: as §2
UO-31 = experiment: Antitumor activity against human UO31 cells after 48 hrs by sulforhodamine B assay; conditions: UO-31, 48 h; method in brief: as §1
PC-3 = experiment: Antitumor activity against human PC3 cells after 48 hrs by sulforhodamine B assay; conditions: PC-3, 48 h; method in brief: as §3
MCF7 = experiment: Antitumor activity against human MCF7 cells after 48 hrs by sulforhodamine B assay; conditions: MCF7, 48 h; method in brief: as §2
MDA-MB-231 = experiment: Antitumor activity against human MDA-MB-231 cells after 48 hrs by sulforhodamine B assay; conditions: MDA-MB-231, 48 h; method in brief: as §2
BT-549 = experiment: Antitumor activity against human BT549 cells after 48 hrs by sulforhodamine B assay; conditions: BT-549, 48 h; method in brief: as §2
K562 = experiment: Antitumor activity against human K562 cells after 48 hrs by sulforhodamine B assay; conditions: K562, 48 h; method in brief: as §2

## COc1ccc(NC(=O)Nc2ccccc2OCCCOc2ccccc2NC(=O)Nc2ccc(OC)cc2)cc1
UACC-257
  GI50: > 100 µM
  TGI: > 100 µM
CAKI-1
  GI50: > 100 µM
  TGI: > 100 µM
HL-60(TB)
  GI50: 26.7 µM
  TGI: 68 µM
[1]
  GI50: 58.3 µM
  TGI: > 100 µM
HOP-62
  GI50: 3.3 µM
  TGI: 9.4 µM
HOP-92
  GI50: 2.7 µM
  TGI: 8.6 µM
NCI-H226
  GI50: > 100 µM
  TGI: > 100 µM
NCI-H460
  GI50: > 100 µM
  TGI: > 100 µM
NCI-H522
  GI50: > 100 µM
  TGI: > 100 µM
HCT-15
  GI50: > 100 µM
  TGI: > 100 µM
SF-295
  GI50: 29.9 µM
  TGI: > 100 µM
SF-539
  GI50: 3.4 µM
  TGI: > 100 µM
SNB-75
  GI50: 1.5 µM
  TGI: 5.3 µM
LOX IMVI
  GI50: > 100 µM
  TGI: > 100 µM
Malme-3M
  GI50: 0.3 µM
  TGI: 5.3 µM
SK-MEL-28
  GI50: > 100 µM
  TGI: > 100 µM
UACC-62
  GI50: > 100 µM
  TGI: > 100 µM
OVCAR-5
  GI50: > 100 µM
  TGI: > 100 µM
ACHN
  GI50: > 100 µM
  TGI: > 100 µM
UO-31
  GI50: > 100 µM
  TGI: > 100 µM
PC-3
  GI50: > 100 µM
  TGI: > 100 µM
MCF7
  GI50: > 100 µM
  TGI: > 100 µM
MDA-MB-231
  GI50: 8.8 µM
  TGI: > 100 µM
BT-549
  GI50: 1.5 µM
  TGI: 29.2 µM
K562
  GI50: 31.7 µM
  TGI: > 100 µM
